We go through 26 molecules from ChEMBL document CHEMBL1240523, “Small-molecule inhibitors of NADPH oxidase 4” (J Med Chem, 2010).

Common to all, as to assay type: cell-based
Series [1] is described as follows: Cytotoxicity against human free style HEK293 cells after 72 hrs. The settings on record: FreeStyle HEK293 cells. The essentials:
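Luminescent cell viability kit read-out; cells exposed to 10 μM compound for 72 h. Values expressed as percentage of live cells.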

For the next series, the target named is T1, NADPH oxidase 4 (Homo sapiens, UniProt Q9NPH5).
T1 sequence (Q9NPH5 whole entry): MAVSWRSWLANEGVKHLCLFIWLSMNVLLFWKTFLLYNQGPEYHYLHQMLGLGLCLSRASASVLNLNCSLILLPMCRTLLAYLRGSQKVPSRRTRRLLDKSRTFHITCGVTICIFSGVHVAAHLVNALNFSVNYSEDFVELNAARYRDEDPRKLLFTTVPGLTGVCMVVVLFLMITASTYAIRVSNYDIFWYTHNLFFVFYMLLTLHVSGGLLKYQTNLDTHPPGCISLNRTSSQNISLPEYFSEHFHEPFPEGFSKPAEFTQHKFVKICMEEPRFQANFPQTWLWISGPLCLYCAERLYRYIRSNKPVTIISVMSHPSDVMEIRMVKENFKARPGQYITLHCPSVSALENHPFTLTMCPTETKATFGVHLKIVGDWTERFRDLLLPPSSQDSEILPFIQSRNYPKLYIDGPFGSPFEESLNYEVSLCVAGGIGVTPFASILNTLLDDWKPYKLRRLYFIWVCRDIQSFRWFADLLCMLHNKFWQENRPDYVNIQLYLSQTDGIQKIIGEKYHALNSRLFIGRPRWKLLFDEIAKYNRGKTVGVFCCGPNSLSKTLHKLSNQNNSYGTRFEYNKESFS
The experiment in a line: Inhibition of NOX4 expressed in HEK293 FS cells assessed as H2O2 production by H2O2/Tyr/LPO assay. The procedure, abridged:
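Cell-based H2O2/Tyr/LPO assay in free-style HEK 293 F cells transfected to overexpress constitutively H2O2-producing NOX4. NOX4-generated H2O2 drives LPO conversion of L-tyrosine to fluorescent o,o'-dityrosine, read on a spectrofluorometric plate reader. IC50 estimated from an eight-point curve, 1/2 dilution series from 10 to 0.078 μM.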

Series [2] has as its target T2, NADPH oxidase 4 (Homo sapiens) (UniProt Q9NPH5).
T2 sequence (whole entry): T1 sequence (Q9NPH5 whole entry)
The experiment in a line: Inhibition of NOX4 expressed in HEK293 FS cells at 10 uM assessed as H2O2 production by H2O2/Tyr/LPO assay. The procedure, abridged: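 Primary screen at 10 μM in the H2O2/Tyr/LPO cellular assay. HEK 293 FS cells overexpress NOX4. The LPO enzyme forms fluorescent o,o'-dityrosine from L-tyrosine and H2O2, detected by spectrofluorometric plate reader. Inhibition expressed relative to DPI.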

In series [3] the target is T2, NADPH oxidase 4 (Homo sapiens). The experiment in a line: Inhibition of NOX4 expressed in HEK293 FS cells at 10 uM assessed as H2O2 production by H2O2/Tyr/LPO assay substituted with 3 uM H2O2. The conditions noted are these: values are per cent of control. The procedure, abridged: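 Redox-activity counter-screen: transfected cells replaced by 3 μM H2O2 in the H2O2/Tyr/LPO read-out (LPO plus L-tyrosine giving fluorescent dityrosine). Compounds at 10 μM final, to detect breakdown of H2O2 independent of NOX4.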

With `COC(=O)c1cc(NCc2ccccc2O)ccc1O`, the cytotoxicity at 72 h in series [1] was 106%. Also, the IC50 on NADPH oxidase 4 was 1270 nM. Moreover, the inhibition in series [2] worked out at 91%. In series [3], the % inhibition of H2O2 signal (cell-free redox counter-screen) was 3.83%.

In the case of `C=CCN(CC=C)C(=S)/N=C1\C(=O)Nc2cc(C)c(O)c(C)c21`, the inhibition in series [2] was 100%.

`C=CCN(CC=C)C(=S)N=C1C(=O)Nc2cc(C)c(O)c(C)c21` yielded a cytotoxicity at 72 h in series [1] of 97.8%. Besides, at NADPH oxidase 4, the half-maximal inhibitory concentration (IC50) turned out to be 1000 nM.

With `N#Cc1ccccc1Cn1c(=O)c2cc(O)c(O)cc2c2cc(O)c(O)cc21`, the cytotoxicity at 72 h in series [1] came to 108%. Moreover, the IC50 on NADPH oxidase 4 worked out at 590 nM. Further, the inhibition in series [2] worked out at 97%. The % inhibition of H2O2 signal (cell-free redox counter-screen) in series [3] is 4.8%.

In turn, `O=c1cc(-c2ccc(O)c(O)c2)oc2cc(O)cc(O)c12` [LUTEOLIN] gave a cytotoxicity at 72 h in series [1] of 110%. Also, the IC50 at NADPH oxidase 4 amounted to 850 nM. Further, the inhibition in series [2] worked out at 106%.

As to `O=C(O)c1cc(NCc2cc(O)ccc2O)ccc1O` [LAVENDUSTIN C], the cytotoxicity at 72 h in series [1] came to 88.7%. Also, the IC50 at NADPH oxidase 4 was determined as 1340 nM. Besides, in series [2], the inhibition was 82%. The % inhibition of H2O2 signal (cell-free redox counter-screen) in series [3] came to 72.4%.

In the case of `Nc1cccc(Nc2ncnc3c2sc2ccc(N)cc23)c1`, in series [1], the cytotoxicity at 72 h came to 106%. For the same molecule, on NADPH oxidase 4, the IC50 was 240 nM. Further, the inhibition in series [2] amounted to 98%. Also, the % inhibition of H2O2 signal (cell-free redox counter-screen) in series [3] is 17.9%.

`CC(C)c1cc(/C=C2\C(=O)Nc3ccccc32)cc(C(C)C)c1O`: the cytotoxicity at 72 h in series [1] is 18.7%. Also, the IC50 at NADPH oxidase 4 amounted to 630 nM. Besides, in series [2], the inhibition amounted to 102%. The % inhibition of H2O2 signal (cell-free redox counter-screen) in series [3] is -0.88%.

Regarding `COc1cc(/C=C2\C(=O)Nc3ccc(NC(C)=O)cc32)ccc1O`, in series [1], the cytotoxicity at 72 h was found to be 112%. The IC50 on NADPH oxidase 4 is 1400 nM. Also, the inhibition in series [2] was determined as 104%. Besides, the % inhibition of H2O2 signal (cell-free redox counter-screen) in series [3] is -5.16%.

On to `COc1cc(O)c2c(=O)c(OC)c(-c3ccc(O)c(O)c3)oc2c1`, for which the IC50 at NADPH oxidase 4 came to 1020 nM. In addition, the inhibition in series [2] is 88%.

In turn, `O=C(O)c1cc(NCc2ccccc2O)ccc1O` displayed a cytotoxicity at 72 h in series [1] of 102%. Further, the IC50 on NADPH oxidase 4 was found to be 960 nM. In series [2], the inhibition came out at 89%. Besides, in series [3], the % inhibition of H2O2 signal (cell-free redox counter-screen) came to 5.35%.

On to `O=c1c(O)c(-c2ccc(O)cc2)oc2cc(O)cc(O)c12` [KAEMPFEROL], for which the cytotoxicity at 72 h in series [1] turned out to be 119%. For the same molecule, the IC50 at NADPH oxidase 4 came out at 1200 nM. Moreover, in series [2], the inhibition came to 105%. Moreover, in series [3], the % inhibition of H2O2 signal (cell-free redox counter-screen) was determined as 2.09%.

Regarding `COc1cc(CCNC(=O)C(=O)Nc2cccc(N)c2)ccc1O`, in series [1], the cytotoxicity at 72 h amounted to 82.4%. In addition, the IC50 on NADPH oxidase 4 worked out at 1300 nM. In addition, the inhibition in series [2] stood at 104%. Further, the % inhibition of H2O2 signal (cell-free redox counter-screen) in series [3] is -3.3%.

`O=c1c(O)c(-c2ccc(O)c(O)c2)oc2cc(O)cc(O)c12` [QUERCETIN]: the cytotoxicity at 72 h in series [1] amounted to 102%. In addition, the IC50 at NADPH oxidase 4 came to 680 nM. The inhibition in series [2] turned out to be 94%.

Turning to `O=c1c2cc(O)c(O)cc2c2cc(O)c(O)cc2n1Cc1cc([N+](=O)[O-])ccc1O`, in series [1], the cytotoxicity at 72 h worked out at 90.6%. Besides, the IC50 on NADPH oxidase 4 was 170 nM. Besides, in series [2], the inhibition was found to be 104%. Moreover, in series [3], the % inhibition of H2O2 signal (cell-free redox counter-screen) is -4.8%.

As to `O=C(N/N=C/c1cccc(O)c1O)C(=O)N/N=C/c1cccc(O)c1O`, the cytotoxicity at 72 h in series [1] came out at 67.2%. For the same molecule, the half-maximal inhibitory concentration (IC50) on NADPH oxidase 4 was 910 nM. Moreover, in series [2], the inhibition turned out to be 103%. In series [3], the % inhibition of H2O2 signal (cell-free redox counter-screen) was -4.58%.

`O=c1c2cc(O)c(O)cc2c2cc(O)c(O)cc2n1Cc1ccc([N+](=O)[O-])cc1` yielded a cytotoxicity at 72 h in series [1] of 108%. Also, on NADPH oxidase 4, the 50% inhibitory concentration (IC50) was found to be 1580 nM. The inhibition in series [2] came to 93%. For the same molecule, the % inhibition of H2O2 signal (cell-free redox counter-screen) in series [3] is -6.11%.

Turning to `O=c1c(O[C@H]2O[C@H](CO)[C@@H](O)[C@H](O)[C@H]2O)c(-c2ccc(O)c(O)c2)oc2cc(O)cc(O)c12` [MIQUELIANIN], the inhibition in series [2] amounted to 105%. Further, in series [3], the % inhibition of H2O2 signal (cell-free redox counter-screen) is -1.86%.

In turn, `COc1cc(O)cc2oc(-c3ccc(O)c(O)c3)c(O)c(=O)c12` came in with a cytotoxicity at 72 h in series [1] of 121%. For the same molecule, the IC50 on NADPH oxidase 4 stood at 740 nM. In addition, the inhibition in series [2] was 100%. In addition, in series [3], the % inhibition of H2O2 signal (cell-free redox counter-screen) worked out at 3.17%.

Consider `O=c1cc(-c2ccc(O)cc2)oc2cc(O)cc(O)c12` [APIGENIN], for which, in series [1], the cytotoxicity at 72 h amounted to 108%. Besides, at NADPH oxidase 4, the IC50 is 1130 nM. Moreover, the inhibition in series [2] is 105%. For the same molecule, the % inhibition of H2O2 signal (cell-free redox counter-screen) in series [3] was -1.2%.

Consider `Nc1ccc(Nc2ncnc3c2sc2ccc(N)cc23)cc1`, for which, in series [1], the cytotoxicity at 72 h turned out to be 60.5%. In addition, at NADPH oxidase 4, the IC50 was determined as 1070 nM. In addition, the inhibition in series [2] was 101%. Also, the % inhibition of H2O2 signal (cell-free redox counter-screen) in series [3] was -2.78%.

In series [1], `O=C(N/N=C/c1ccc(O)c(O)c1)C(=O)N/N=C/c1ccc(O)c(O)c1` came in with a cytotoxicity at 72 h of 99.5%. The IC50 at NADPH oxidase 4 worked out at 1160 nM. Besides, the inhibition in series [2] was determined as 105%. Besides, in series [3], the % inhibition of H2O2 signal (cell-free redox counter-screen) stood at 7.6%.

Take `O=C(NCCc1ccc(O)c(O)c1)C(=O)Nc1cccc([N+](=O)[O-])c1`: the cytotoxicity at 72 h in series [1] worked out at 74.9%. Further, on NADPH oxidase 4, the IC50 came to 1640 nM. In series [2], the inhibition was 104%. Besides, the % inhibition of H2O2 signal (cell-free redox counter-screen) in series [3] is -3.5%.

In series [1], `O=c1c2cc(O)c(O)cc2c2cc(O)c(O)cc2n1Cc1ccccc1S(=O)(=O)c1ccccc1` had a cytotoxicity at 72 h of 113%. The IC50 at NADPH oxidase 4 is 1580 nM. The inhibition in series [2] came out at 95%. Also, the % inhibition of H2O2 signal (cell-free redox counter-screen) in series [3] is -1.05%.

`O=C1Nc2ccc([N+](=O)[O-])cc2/C1=C/c1ccc(O)c(O)c1` gave a cytotoxicity at 72 h in series [1] of 123%. At NADPH oxidase 4, the half-maximal inhibitory concentration (IC50) turned out to be 1130 nM. The inhibition in series [2] is 102%. Also, in series [3], the % inhibition of H2O2 signal (cell-free redox counter-screen) turned out to be 0.39%.

For `O=c1c2cc(O)c(O)cc2c2cc(O)c(O)cc2n1Cc1cccc([N+](=O)[O-])c1`, the cytotoxicity at 72 h in series [1] is 112%. In addition, at NADPH oxidase 4, the IC50 is 260 nM. For the same molecule, the inhibition in series [2] was 101%. For the same molecule, the % inhibition of H2O2 signal (cell-free redox counter-screen) in series [3] is -4.9%.
